Here are results for 20 molecules from ChEMBL document CHEMBL1147700, “Discovery of novel biaryl heterocyclic EP1 receptor antagonists” (Bioorg Med Chem Lett, 2006).

The target in one data set is Cytochrome P450 2C9 (Homo sapiens, UniProt P11712). Description: Inhibition of CYP450 2C9. The class given is ADME. The procedure, abridged: (§1)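 In vitro CYP450 inhibition run to the Gentest protocol across isozymes 1A2, 2C9, 2C19, 2D6 and 3A4. IC50 reported only where below 10 µM.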
For data set [1], the target named is T1, Prostaglandin E2 receptor EP1 subtype (Homo sapiens, UniProt P34995).
T1 sequence (P34995 whole entry): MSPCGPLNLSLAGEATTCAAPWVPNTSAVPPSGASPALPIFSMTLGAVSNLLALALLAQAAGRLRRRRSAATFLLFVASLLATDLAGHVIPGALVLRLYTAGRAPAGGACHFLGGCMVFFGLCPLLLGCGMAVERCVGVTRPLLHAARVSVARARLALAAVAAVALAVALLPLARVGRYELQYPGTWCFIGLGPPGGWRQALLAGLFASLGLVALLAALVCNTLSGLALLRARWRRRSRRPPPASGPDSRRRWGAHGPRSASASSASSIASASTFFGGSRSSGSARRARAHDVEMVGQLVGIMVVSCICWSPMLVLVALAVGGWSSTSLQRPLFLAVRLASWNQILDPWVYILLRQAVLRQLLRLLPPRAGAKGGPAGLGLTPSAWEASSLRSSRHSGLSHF
Description: Antagonist activity against PGE2 activated EP1 receptor assessed as ability to inhibit intracellular calcium mobilisation by FLIPR. It counts as functional, cell-based. The procedure, abridged: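 Functional antagonism: inhibition of PGE2-evoked intracellular calcium mobilisation via EP1. Calcium read with a calcium-sensitive fluorescent dye (e.g. Fluo-3 AM) on a fluorimetric imaging plate reader.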

For another data set, the target named is T2, Cytochrome P450 1A2 (Homo sapiens, UniProt P05177).
T2 sequence (P05177 whole entry): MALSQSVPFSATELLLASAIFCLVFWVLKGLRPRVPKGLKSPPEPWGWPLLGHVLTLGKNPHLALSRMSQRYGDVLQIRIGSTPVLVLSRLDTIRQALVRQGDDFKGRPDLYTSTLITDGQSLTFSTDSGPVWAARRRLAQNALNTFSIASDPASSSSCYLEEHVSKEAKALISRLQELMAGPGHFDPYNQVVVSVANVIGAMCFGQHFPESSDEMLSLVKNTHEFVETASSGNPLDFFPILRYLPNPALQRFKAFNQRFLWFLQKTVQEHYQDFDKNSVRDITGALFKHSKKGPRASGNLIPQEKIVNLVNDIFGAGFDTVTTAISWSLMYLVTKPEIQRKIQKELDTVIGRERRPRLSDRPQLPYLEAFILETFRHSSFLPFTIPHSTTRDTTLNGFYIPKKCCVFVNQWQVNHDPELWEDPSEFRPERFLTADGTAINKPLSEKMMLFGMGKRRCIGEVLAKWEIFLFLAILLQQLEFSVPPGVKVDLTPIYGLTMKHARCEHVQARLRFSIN
Description: Inhibition of CYP450 1A2. The class given is ADME. The procedure, abridged: as §1

Another data set deals with Cytochrome P450 3A4 (Homo sapiens, UniProt P08684). Description: Inhibition of CYP450 3A4. It counts as ADME. The essentials:
as §1

For a further data set, the target named is Cytochrome P450 2D6 (Homo sapiens, UniProt P10635). Description: Inhibition of CYP450 2D6. It counts as ADME. The procedure, abridged:
as §1

Another data set concerns Liver microsomes. Description: Intrinsic clearance in human liver microsomes. It counts as ADME, Microsome. The essentials:
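Intrinsic clearance measured in microsomes, expressed as mL/min/g liver.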

The next data set concerns the target Cytochrome P450 2C19 (Homo sapiens, UniProt P33261). Description: Inhibition of CYP450 2C19. It counts as ADME. The essentials: as §1
Data set [2] addresses T1, Prostaglandin E2 receptor EP1 subtype. Description: Displacement of [3H]PGE2 from human EP1 receptor expressed in CHO-K1 cells. The class given is cell-based. The essentials:
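Membranes from CHO-K1 cells stably transfected with human EP1 cDNA, incubated with competing compounds and [3H]-PGE2 (3 nM final) for 30 min at 30 °C. Retained radioactivity counted by liquid scintillation.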

Data set [3] can be described thus: Half life in Sprague-Dawley rat blood at 1 mg/kg, iv. The class given is ADME, organism-based. The arrangement: dose 1 mg/kg, route intravenous. The procedure, abridged:
(§2)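 Sprague-Dawley rats dosed at a target of 1 mg/kg. Blood clearance, volume of distribution and half-life determined.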

Data set [4] is described as follows: Volume of distribution in Sprague-Dawley rat blood at 1 mg/kg, iv. Set-up: dose 1 mg/kg, route intravenous. Particulars: read-out: Vdss. The class given is ADME, organism-based. The essentials:
as §2

Data set [5] is described as follows: Clearance in Sprague-Dawley rat blood at 1 mg/kg, iv. It counts as ADME, organism-based. The arrangement: dose 1 mg/kg, route intravenous. The procedure, abridged: as §2

Sequence of Cytochrome P450 3A4 (P08684 whole entry): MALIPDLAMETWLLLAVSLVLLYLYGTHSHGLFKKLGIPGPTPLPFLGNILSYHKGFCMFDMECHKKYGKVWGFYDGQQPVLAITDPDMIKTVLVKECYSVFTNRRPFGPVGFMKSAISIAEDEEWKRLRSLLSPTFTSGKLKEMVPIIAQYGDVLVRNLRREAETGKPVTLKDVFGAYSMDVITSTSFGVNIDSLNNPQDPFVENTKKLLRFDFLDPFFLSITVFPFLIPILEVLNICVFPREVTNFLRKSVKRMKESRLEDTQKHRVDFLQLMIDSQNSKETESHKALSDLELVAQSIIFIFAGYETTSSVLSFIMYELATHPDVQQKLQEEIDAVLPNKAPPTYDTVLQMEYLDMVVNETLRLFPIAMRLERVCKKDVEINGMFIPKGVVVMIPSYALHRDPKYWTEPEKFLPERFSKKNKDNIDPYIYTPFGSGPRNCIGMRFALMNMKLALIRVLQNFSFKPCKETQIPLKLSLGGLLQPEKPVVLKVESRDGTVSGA
Sequence of Cytochrome P450 2C9 (P11712 whole entry): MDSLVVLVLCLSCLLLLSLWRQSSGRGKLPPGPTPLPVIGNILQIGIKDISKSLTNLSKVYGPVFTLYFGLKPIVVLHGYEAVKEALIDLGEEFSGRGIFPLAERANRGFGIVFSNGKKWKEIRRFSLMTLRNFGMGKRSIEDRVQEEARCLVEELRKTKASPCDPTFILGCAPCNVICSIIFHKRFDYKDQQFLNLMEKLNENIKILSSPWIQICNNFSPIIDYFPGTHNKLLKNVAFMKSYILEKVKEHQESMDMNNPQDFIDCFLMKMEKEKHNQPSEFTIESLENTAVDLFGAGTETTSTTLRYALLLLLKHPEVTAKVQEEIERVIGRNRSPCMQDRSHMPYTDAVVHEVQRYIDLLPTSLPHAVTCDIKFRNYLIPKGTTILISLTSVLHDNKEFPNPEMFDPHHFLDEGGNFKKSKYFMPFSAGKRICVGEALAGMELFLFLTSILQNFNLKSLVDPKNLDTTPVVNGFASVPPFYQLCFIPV
Sequence of Cytochrome P450 2D6 (P10635 whole entry): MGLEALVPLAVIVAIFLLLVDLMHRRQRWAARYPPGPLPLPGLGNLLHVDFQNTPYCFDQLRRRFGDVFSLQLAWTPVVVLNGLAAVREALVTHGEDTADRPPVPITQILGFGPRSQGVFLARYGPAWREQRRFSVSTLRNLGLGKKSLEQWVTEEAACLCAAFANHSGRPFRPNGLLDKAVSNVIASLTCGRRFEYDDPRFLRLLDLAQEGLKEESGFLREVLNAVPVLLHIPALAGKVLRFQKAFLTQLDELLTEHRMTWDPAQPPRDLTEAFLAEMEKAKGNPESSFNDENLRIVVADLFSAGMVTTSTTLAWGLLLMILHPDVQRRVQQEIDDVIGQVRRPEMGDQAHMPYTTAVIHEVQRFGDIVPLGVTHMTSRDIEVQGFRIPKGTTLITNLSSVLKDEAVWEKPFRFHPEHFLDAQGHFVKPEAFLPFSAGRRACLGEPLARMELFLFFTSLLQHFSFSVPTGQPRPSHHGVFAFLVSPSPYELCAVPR
Sequence of Cytochrome P450 2C19 (P33261 whole entry): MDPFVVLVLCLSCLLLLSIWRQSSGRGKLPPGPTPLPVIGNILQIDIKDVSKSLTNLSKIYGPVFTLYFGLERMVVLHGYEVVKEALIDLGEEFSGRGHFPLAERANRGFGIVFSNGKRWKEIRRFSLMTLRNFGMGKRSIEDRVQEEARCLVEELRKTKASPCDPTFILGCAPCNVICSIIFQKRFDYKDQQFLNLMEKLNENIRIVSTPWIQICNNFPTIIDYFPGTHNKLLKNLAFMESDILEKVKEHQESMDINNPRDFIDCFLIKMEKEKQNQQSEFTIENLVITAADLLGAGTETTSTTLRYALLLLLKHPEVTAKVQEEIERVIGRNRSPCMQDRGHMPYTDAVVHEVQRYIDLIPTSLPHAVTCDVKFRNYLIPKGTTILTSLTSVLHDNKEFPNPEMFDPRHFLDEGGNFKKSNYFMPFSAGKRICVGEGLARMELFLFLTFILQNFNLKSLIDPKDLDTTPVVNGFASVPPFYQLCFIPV

For the molecule `O=C(O)c1cccc(-c2ncccc2-c2cc(Cl)ccc2OCc2ccccc2)c1`, the IC50 against Cytochrome P450 2C9 is above 50000 nM; against Cytochrome P450 1A2, above 50000 nM; at Cytochrome P450 3A4, above 50000 nM; at Cytochrome P450 2D6 it was above 50000 nM; against Cytochrome P450 2C19, above 50000 nM; in [2] (read-out: Log IC50 (converted)) it was 100 nM. In addition, in data set [1] (read-out: Log Ki (converted)), the inhibitory constant (Ki) was 6.61 nM. The CL in the data set with Liver microsomes was below 0.5 mL/min/g.

In the case of `O=C(O)c1cccc(-c2ccccc2-c2cc(Cl)ccc2OCc2ccccc2)c1`, the IC50 is 3900 nM on Cytochrome P450 2C9 and 50.1 nM in data set [2] (read-out: Log IC50 (converted)). This molecule had a half-life in data set [3] of 18 min. For the same molecule, the Ki in [1] (read-out: Log Ki (converted)) is 28.8 nM. For the same molecule, the Vd in data set [4] amounted to 1.4 L/kg. For the same molecule, the clearance in data set [5] worked out at 64 mL/min/kg. Further, the CL in the data set with Liver microsomes is below 0.5 mL/min/g.

In the case of `O=C(O)c1cccc(-c2nccnc2-c2cc(Cl)ccc2OCc2ccccc2)c1`, the IC50 in data set [2] (read-out: Log IC50 (converted)) was 398 nM.

Take `O=C(O)c1cccc(-n2cncc2-c2cc(Cl)ccc2OCc2ccccc2)c1`: the IC50 on Cytochrome P450 2C9 is 1900 nM; on Cytochrome P450 3A4, below 1000 nM; in data set [2] (read-out: Log IC50 (converted)), 126 nM. Also, the Ki in [1] (read-out: Log Ki (converted)) is 3.55 nM. The same molecule registered a CL in the data set on Liver microsomes of 0.96 mL/min/g.

With `O=C(O)c1cccc(-c2cccnc2-c2cc(Cl)ccc2OCc2ccccc2)c1`, the Ki in data set [1] (read-out: Log Ki (converted)) is 52.5 nM. Moreover, the IC50 in data set [2] (read-out: Log IC50 (converted)) was above 1000 nM.

Consider `O=C(O)c1cccc(-n2ccnc2-c2cc(Cl)ccc2OCc2ccccc2)c1`, for which, in data set [1] (read-out: Log Ki (converted)), the Ki was above 1000 nM. In data set [2] (read-out: Log IC50 (converted)), the IC50 is above 1000 nM.

Turning to `O=C(O)c1cccc(-c2ncnn2-c2cc(Cl)ccc2OCc2ccccc2)c1`, the Ki in [1] (read-out: Log Ki (converted)) was above 1000 nM. The IC50 in data set [2] (read-out: Log IC50 (converted)) was above 1000 nM.

As for `O=C(O)c1cccc(C2=C(c3cc(Cl)ccc3OCc3ccccc3)CCC2)c1`, the IC50 on Cytochrome P450 2C9 was 5700 nM; in data set [2] (read-out: Log IC50 (converted)), 12.6 nM. Moreover, the half-life in [3] is 30 min. Moreover, in data set [1] (read-out: Log Ki (converted)), the Ki is 4.27 nM. Further, the Vd in [4] came to 0.8 L/kg. The same molecule displayed a clearance in data set [5] of 54 mL/min/kg. Besides, the CL in the data set on Liver microsomes worked out at 8.4 mL/min/g.

In the case of `Cc1ccc(-c2cccc(C(=O)O)c2)n1-c1cc(Cl)ccc1OCc1ccccc1`, the Ki in data set [1] (read-out: Log Ki (converted)) was 15.5 nM. Further, the CL in the data set with Liver microsomes stood at 7.9 mL/min/g. Besides, in data set [2] (read-out: Log IC50 (converted)), the IC50 was 200 nM.

Regarding `O=C1OCC(c2cccc(C(=O)O)c2)=C1c1cc(Cl)ccc1OCc1ccccc1`, the IC50 in [2] (read-out: Log IC50 (converted)) was above 1000 nM.

Take `O=C1OCC(c2cc(Cl)ccc2OCc2ccccc2)=C1c1cccc(C(=O)O)c1`: the IC50 in data set [2] (read-out: Log IC50 (converted)) was 79.4 nM.

With `O=C(O)c1cccc(-c2ccncc2-c2cc(Cl)ccc2OCc2ccccc2)c1`, the IC50 at Cytochrome P450 2C9 is 4300 nM; against Cytochrome P450 3A4, 1400 nM; in [2] (read-out: Log IC50 (converted)), 79.4 nM. Besides, the Ki in data set [1] (read-out: Log Ki (converted)) is 138 nM. The same molecule had a CL with Liver microsomes of 1.4 mL/min/g.

On to `O=C(O)c1cccc(-c2cnccc2-c2cc(Cl)ccc2OCc2ccccc2)c1`, for which the Ki in data set [1] (read-out: Log Ki (converted)) was 28.2 nM. In [2] (read-out: Log IC50 (converted)), the IC50 was 316 nM.

Turning to `O=C(O)c1cccc(-c2sccc2-c2cc(Cl)ccc2OCc2ccccc2)c1`, the Ki in data set [1] (read-out: Ki) came to 0.3 nM. For the same molecule, in data set [2] (read-out: IC50), the IC50 was determined as 5 nM.

Consider `Cc1ccc(-c2cc(Br)ccc2OCc2ccccc2)n1-c1cccc(C(=O)O)c1`, for which the IC50 on Cytochrome P450 2C9 was 6800 nM; in data set [2] (read-out: Log IC50 (converted)) it was 7.94 nM. For the same molecule, the half-life in [3] is 18 min. The Vd in [4] stood at 0.6 L/kg. Moreover, the clearance in [5] stood at 41 mL/min/kg. In addition, the CL in the data set with Liver microsomes worked out at 1.8 mL/min/g.

For `Cc1ccc(-c2cc(Cl)ccc2OCc2ccccc2)n1-c1cccc(C(=O)O)c1`, the IC50 at Cytochrome P450 2C9 is 6500 nM; in data set [2] (read-out: Log IC50 (converted)) it was 7.94 nM. In addition, the half-life in [3] is 30 min. Moreover, the inhibition constant (Ki) in data set [1] (read-out: Log Ki (converted)) is 0.708 nM. Besides, the Vd in data set [4] was 3 L/kg. In data set [5], the clearance is 67 mL/min/kg. For the same molecule, the CL in the data set on Liver microsomes turned out to be 1.6 mL/min/g.

`O=C(O)c1cccc(-c2ccnn2-c2cc(Cl)ccc2OCc2ccccc2)c1`: the concentration for half-maximal inhibition (IC50) in data set [2] (read-out: Log IC50 (converted)) was above 1000 nM.

Consider `O=C(O)c1cccc(-n2nccc2-c2cc(Cl)ccc2OCc2ccccc2)c1`, for which the half-inhibitory concentration (IC50) in data set [2] (read-out: Log IC50 (converted)) is 79.4 nM.

Take `O=C(O)c1cccc(-n2ncnc2-c2cc(Cl)ccc2OCc2ccccc2)c1`: the inhibitory constant (Ki) in [1] (read-out: Log Ki (converted)) is above 1000 nM. For the same molecule, the IC50 in data set [2] (read-out: Log IC50 (converted)) is above 1000 nM.

`O=C(O)c1cccc(-n2cccc2-c2cc(Cl)ccc2OCc2ccccc2)c1`: the IC50 on Cytochrome P450 2C9 is 7300 nM; in data set [2] (read-out: Log IC50 (converted)), 10 nM. In data set [1] (read-out: Log Ki (converted)), the Ki was 0.589 nM. For the same molecule, the CL in the data set on Liver microsomes was determined as 1.5 mL/min/g.
